Results pooled from the literature.
Each line is one published result; the experiments were not run side by side.

`NC(=O)C1CCN(c2nc(-c3ccccn3)nc3ccccc23)C1` (stereo not shown) has a Papp of 8 ×10⁻⁶ cm/s (PAMPA; 10 µM, 3 h, pH 7.4).
`CN1CC(=O)O[C@H](Cc2ccccc2)C(=O)NCC(=O)N(C)CC(=O)O[C@H](Cc2ccccc2)C(=O)NCC1=O` has a Papp of 15 ×10⁻⁶ cm/s (PAMPA).
With `CC(C)(C)Nc1ccnc(Nc2cccc(-c3cccnc3)c2)n1` the Papp was 1990 ×10⁻⁶ cm/s (PAMPA; 50 nM, 30 min).
For `N=c1c2c(-c3ccccc3)c(-c3ccccc3)n(Cc3ccc(S(N)(=O)=O)cc3)c2ncn1C1CCOCC1`, the Papp was 1 ×10⁻⁶ cm/s (PAMPA; 50 µM, 30 min).
For `c1ccc(CN2CCN(c3nc(-c4ccccn4)nc4ccccc34)CC2)cc1`, the Papp was 32.8 ×10⁻⁶ cm/s (PAMPA; 10 µM, 3 h, pH 7.4).
For `O=C(NCCN1CCCC1)c1cc(-c2ccc(CN3CCOCC3)cc2)nc2ccc(F)cc12`, the Papp was 7.3 ×10⁻⁶ cm/s (PAMPA).
`Cc1sc2c(=O)n(O)c(=O)[nH]c2c1C` has a Papp of 0.5 ×10⁻⁶ cm/s (PAMPA; 10 µM, 5 h).
The Papp of `O=C(Nc1ccn(Cc2ccc(O)cc2C(F)(F)F)n1)c1c(F)cccc1F` is reported as 36 ×10⁻⁶ cm/s (PAMPA).
`N=c1c2c(-c3ccccc3)c(-c3ccccc3)n(Cc3ccc(OC(F)(F)F)cc3)c2ncn1[C@H]1CC[C@H](O)CC1` gave a Papp of 1250 ×10⁻⁶ cm/s (PAMPA; 50 µM, 30 min).
The Papp of `COCC(C)Nc1ccnc(Nc2cccc(-c3cccnc3)c2)n1` (stereo not shown) is reported as 1910 ×10⁻⁶ cm/s (PAMPA; 50 nM, 30 min).
For `Cc1cccc(/C=C/[C@@H]2[C@H](N3C(=O)OC[C@@H]3c3ccccc3)C(=O)N2[C@H](CC(=O)N2CCC(N3CCCCC3)CC2)C(=O)N[C@H](C)c2ccccc2)c1`, the Papp was greater than 4 ×10⁻⁶ cm/s (PAMPA-BBB; 25 µg/mL, 18 h, pH 7.4).
For `O=C(O)c1ccc2c(c1)nc(NCc1ccccc1)c1ncccc12`, the Papp was 6.53 ×10⁻⁶ cm/s (PAMPA; 5 h, pH 7.4).
`CC(C)Nc1ccnc(Nc2cccc(C(C)(C)C)c2)n1` gave a Papp of 1600 ×10⁻⁶ cm/s (PAMPA; 50 nM, 30 min).
For `Oc1ccc(-c2nc(N3CCC(c4ccccn4)C3)c3ccccc3n2)cc1` (stereo not shown), the Papp was 32.8 ×10⁻⁶ cm/s (PAMPA; 10 µM, 3 h, pH 7.4).
The Papp of `c1cncc(-c2cccc(Nc3nccc(NC4CCC4)n3)c2)c1` is reported as 2050 ×10⁻⁶ cm/s (PAMPA; 50 nM, 30 min).
The Papp of `Cc1c(C)n(Cc2ccccc2)c2ncn(C3CCOCC3)c(=N)c12` is reported as 1680 ×10⁻⁶ cm/s (PAMPA; 50 µM, 30 min).
`CC(C)Nc1ccnc(Nc2cccc(-c3ccccn3)c2)n1` gave a Papp of 2010 ×10⁻⁶ cm/s (PAMPA; 50 nM, 30 min).
`Cn1c(=O)c2c(ncn2C)n(C)c1=O` gave a Papp of 6.85 ×10⁻⁶ cm/s (PAMPA; 200 µM, 5 h).
For `O=C(CNc1cccc(OC(F)(F)F)c1)NC12CC3CC(CC(C3)C1)C2`, the Papp was 3.5 ×10⁻⁶ cm/s (PAMPA; 16 h).
`C[C@H](Nc1ccnc(Nc2cccc(-c3cccnc3)c2)n1)C(=O)O` has a Papp of 9.7 ×10⁻⁶ cm/s (PAMPA; 50 nM, 30 min).
The Papp of `O=C(O)c1ccc2c(c1)nc(NCc1ccccc1)c1ncncc12` is reported as 2.79 ×10⁻⁶ cm/s (PAMPA; 5 h, pH 7.4).
With `COc1ccc(Cn2c(-c3ccccc3)c(-c3ccccc3)c3c(=N)n(CC4CCOCC4)cnc32)cc1` the Papp was 1270 ×10⁻⁶ cm/s (PAMPA; 50 µM, 30 min).
The Papp of `CC(C)NCC(O)COc1cccc2ccccc12` (stereo not shown) is reported as 22.4 ×10⁻⁶ cm/s (PAMPA-BBB; 50 µM, 16 h, pH 7.4).
The Papp of `O=c1[nH]c2cc(-c3ccc(Cl)cc3)ccc2c(=O)n1O` is reported as 1.7 ×10⁻⁶ cm/s (PAMPA; 10 µM, 5 h).
With `CCCCNc1ccnc(Nc2cccc(-c3cccnc3)c2)n1` the Papp was 1720 ×10⁻⁶ cm/s (PAMPA; 50 nM, 30 min).
The Papp of `CO[C@H]1CNC[C@@H](OCC2CCC(F)(F)CC2)[C@@H]1Nc1ncc(-c2cncc(C)c2)c2cc(C)c(=O)[nH]c12` is reported as 19 ×10⁻⁶ cm/s (PAMPA; pH 7.4).
`O=c1[nH]c2sc(-c3ccc(F)cc3)cc2c(=O)n1O` has a Papp of 0.6 ×10⁻⁶ cm/s (PAMPA; 10 µM, 5 h).
`CCn1ccc2nc(-c3ccccn3)nc(N3CCC(c4ccccn4)C3)c21` (stereo not shown) gave a Papp of 21 ×10⁻⁶ cm/s (PAMPA; 10 µM, 3 h, pH 7.4).
For `O=c1[nH]c2cc(-c3ccc(F)cc3)sc2c(=O)n1O`, the Papp was 0.6 ×10⁻⁶ cm/s (PAMPA; 10 µM, 5 h).
With `Cc1cccnc1CNc1nc(-c2ccccn2)nc2ccccc12` the Papp was 27.1 ×10⁻⁶ cm/s (PAMPA; 10 µM, 3 h, pH 7.4).
`O=c1[nH]c2sc3c(c2c(=O)n1O)CCNC3` has a Papp of 0.07 ×10⁻⁶ cm/s (PAMPA; 10 µM, 5 h).
The Papp of `c1ccc(-c2nc(N3CCOCC3)c3ccccc3n2)nc1` is reported as 19.4 ×10⁻⁶ cm/s (PAMPA; 10 µM, 3 h, pH 7.4).
`c1cncc(-c2cccc(Nc3nccc(NC4CCOCC4)n3)c2)c1` gave a Papp of 1840 ×10⁻⁶ cm/s (PAMPA; 50 nM, 30 min).
For `O=c1[nH]c2sccc2c(=O)n1O`, the Papp was 0.08 ×10⁻⁶ cm/s (PAMPA; 10 µM, 5 h).
`N#Cc1cccc(-c2nc(N3CCC(c4ccccn4)C3)c3ccccc3n2)c1` (stereo not shown) has a Papp of 36.9 ×10⁻⁶ cm/s (PAMPA; 10 µM, 3 h, pH 7.4).
For `Cc1nc2n(c(=O)c1CCN1CCC(c3noc4cc(F)ccc34)CC1)CCCC2`, the Papp was 15.5 ×10⁻⁶ cm/s (PAMPA-BBB; 50 µM, 16 h, pH 7.4).
For `CC(C)NCC(O)COc1cccc2ccccc12` (stereo not shown), the Papp was 4.82 ×10⁻⁶ cm/s (PAMPA-BBB; 0.5 µM, 4 h, pH 7.4).
For `Cc1csc2c(=O)n(O)c(=O)[nH]c12`, the Papp was 0.1 ×10⁻⁶ cm/s (PAMPA; 10 µM, 5 h).
`COc1cc(CN2CCc3c(cc(Cn4ccnc4C)cc3-c3cn(C)nc3C(F)(F)F)C2=O)cc(OC)c1` gave a Papp of 5.3 ×10⁻⁶ cm/s (PAMPA; 100 µM, 5 h, pH 7.4).
With `COc1ccc(CCn2cnc3c(c(-c4ccccc4)c(-c4ccccc4)n3Cc3ccccc3)c2=N)cc1OC` the Papp was 1200 ×10⁻⁶ cm/s (PAMPA; 50 µM, 30 min).
With `CC(C)[C@@H]1NC(=O)[C@@H](Cc2ccccc2)OC(=O)CN(C)C(=O)[C@H](C(C)C)NC(=O)[C@@H](Cc2ccccc2)OC(=O)CN(C)C1=O` the Papp was 56 ×10⁻⁶ cm/s (PAMPA).
For `Fc1cccc(F)c1-c1nc(N2CCC(c3ccccn3)C2)c2ccccc2n1` (stereo not shown), the Papp was 35.5 ×10⁻⁶ cm/s (PAMPA; 10 µM, 3 h, pH 7.4).
With `N=c1c2c(-c3ccccc3)c(-c3ccccc3)n(CCc3ccccc3)c2ncn1CC1CCOCC1` the Papp was 1230 ×10⁻⁶ cm/s (PAMPA; 50 µM, 30 min).
